One assay deals with Bacillus subtilis. In words: In vitro antibacterial activity against Bacillis subtilis (06A001), and minimum inhibitory concentration was determined. It is filed as functional. In short, it runs like this:
(§1)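 Broth dilution MIC determination, done per a previously described procedure. Each value is the mean of two determinations.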

Assay [1] concerns Escherichia coli. In words: In vitro antibacterial activity against Escherichia coli (51A470), and minimum inhibitory concentration was determined. The class given is functional. In short, it runs like this:
as §1

Assay [2] deals with Escherichia coli. In words: In vitro antibacterial activity against Escherichia coli (51A125), and minimum inhibitory concentration was determined. The class given is functional. The essentials:
as §1

Another assay concerns Pasteurella multocida. The assay is described as follows: In vitro antibacterial activity against Pasteurella multocida (59A0001), and minimum inhibitory concentration was determined. It is filed as functional. In short, it runs like this: as §1
Assay [3] deals with Staphylococcus aureus. The assay is described as follows: In vitro for antibacterial activity against Staphylococcus aureus (01A111), and minimum inhibitory concentration was determined. The class given is functional. The essentials:
as §1

The test system of assay [4] is Staphylococcus aureus. The assay is described as follows: In vitro for antibacterial activity against Staphylococcus aureus (01A400), and minimum inhibitory concentration was determined. The class given is functional. In short, it runs like this:
as §1

The subject of assay [5] is Staphylococcus aureus. The assay is described as follows: In vitro antibacterial activity against Staphylococcus aureus (01A052), and minimum inhibitory concentration was determined. The class given is functional. The essentials: as §1
Assay [6] concerns Staphylococcus aureus. The assay is described as follows: In vitro antibacterial activity against Staphylococcus aureus (01A005), and minimum inhibitory concentration was determined. It is filed as functional. In short, it runs like this:
as §1

The test system of the next assay is Streptococcus pneumoniae. In words: In vitro antibacterial activity against Streptococcus pneumoniae (02J012), and minimum inhibitory concentration was determined. The class given is functional. In short, it runs like this:
as §1

The subject of the next assay is Streptococcus pyogenes. The assay is described as follows: In vitro antibacterial activity against Streptococcus pyogenes (02C203), and minimum inhibitory concentration was determined. It is filed as functional. In short, it runs like this: as §1
A further assay concerns Enterococcus faecalis. The assay is described as follows: In vitro antibacterial activity against Streptococcus faecalis (02A006), and minimum inhibitory concentration was determined. The class given is functional. The essentials:
as §1

Assay [7] has as its system Neisseria sicca. In words: In vitro antibacterial activity against Neisseria sicca (66C000), and minimum inhibitory concentration was determined.
Assay [8] relates to Neisseria sicca. In words: In vitro antibacterial activity against Neisseria sicca (66C000), and minimum inhibitory concentration was determined. The class given is functional. The essentials: as §1
Assay [9] relates to Escherichia coli. In words: In vitro antibacterial activity against Escherichia coli (51A125), and minimum inhibitory concentration was determined.

Structures are written as SMILES.

As to `C=CC1O[C@@H](O[C@@H]2C(C)C(=O)O[C@H](C)[C@H](C)C(OC(C)=O)C(C)C(=O)[C@]3(CO3)C[C@H](C)[C@H](OC3OC(C)CC(N(C)C)[C@H]3O)[C@H]2C)C[C@@H]1OC` (some centres undefined), the MIC in the assay on Bacillus subtilis is on record as 1.56; in the assay on Escherichia coli [1] it was 50; against Escherichia coli [2] it was >800; against Pasteurella multocida, 50; with Staphylococcus aureus [3] it was 0.78; in the assay with Staphylococcus aureus [4], 25. The MIC in the assay with Staphylococcus aureus [5] is listed as 6.25; in the assay with Staphylococcus aureus [6], 3.12; against Streptococcus pneumoniae, <0.01; in the assay on Streptococcus pyogenes, 0.39; in the assay on Enterococcus faecalis it was 12.5; in the assay with Neisseria sicca [7] it was 6.25.
Take `COC1CC(O[C@@H]2C(C)C(=O)O[C@H](C)[C@H](C)C(OC(C)=O)C(C)C(=O)[C@]3(CO3)C[C@H](C)[C@H](OC3OC(C)CC(N(C)C)[C@H]3O)[C@H]2C)OC(C)[C@@H]1O` (some centres undefined): the MIC against Bacillus subtilis came to 0.78; in the assay on Escherichia coli [1], 6.25; in the assay on Neisseria sicca [8], 1.56; with Pasteurella multocida, 6.25; in the assay on Staphylococcus aureus [3] it was 0.78; in the assay on Staphylococcus aureus [4], 1.56. The MIC is 0.39 in the assay on Staphylococcus aureus [5]; 0.39 in the assay on Staphylococcus aureus [6]; <0.01 in the assay with Streptococcus pneumoniae; 0.1 against Streptococcus pyogenes; 1.56 in the assay with Enterococcus faecalis; 400 against Escherichia coli [9].

The values above are taken from ChEMBL document CHEMBL1122104, “Ring contraction of oleandrose on the macrolide antibiotic oleandomycin with [(Methoxycarbonyl)sulfamoyl]triethylammonium hydroxide inner salt” (1982).
